A1 apoptosis 2 = A1 inhibitors via caspase activation, primary screen, cell-based, luminescence, HTS, two replicates; AID 2465, 2010; caspase activation, % (no concentration beside the values); 24,000 tested, under 10 active; MEF A1-2A-BIM cells, caspase-Glo luminescence, 3 h; percent of clofoctol response, DMSO zero; in the data active means caspase activation above about 5.9%; inconclusive means no clear call, values can overlap the other calls; inactive means below about 2.2%
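system = A1-2A-BIM-expressing MEF cells | quantity = 2500 MEF cells/well | dosing = 50 nL compound per well, pinned | schedule = overnight cell settling, then 3 h compound exposure, 37 °C | signal = luminescence from DEVD-luciferin Caspase-Glo reagent, 1:1 in 50 mM HEPES, 1 h RT | read-out = Caspase-3/7 activation, seen as rise in luminescence signal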
T cruzi HTS = inhibitors of intracellular Trypanosoma cruzi, primary screen, cell-based, plate reader, single point, set 2. AID 651903, 2012. intracellular Trypanosoma cruzi in host cells. activity score (inhibition), % at 5.01 µM. actives 4.9% (n = 22,000); in the data active means activity score above about 55%; inconclusive means no clear call, values can overlap the other calls;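 further: parasites and compound incubated about four days before reading; 0% = median of neutral control wells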
INS-1E ATP HTS = protection of INS-1E cells from cytokine death, primary screen, ATP luminescence, single point. protection from cytokine-induced ATP loss, % at 10 µM. INS-1E cytokine-induced death, 48 h; normalised: neutral wells 0, positive control 100. AID 488910, 2010. actives 0.1% (n = 20,000);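 active means mean replicate protection from cytokine-induced ATP loss at least 50% and at least 75% of replicates each reaching 50%; inconclusive means meets only one of the two criteria, mean or replicate share; inactive means fails both the mean and replicate share criteria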
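assay system = INS-1E rat insulinoma cells | amount = 8000 cells per well | medium = phenol-red-free RPMI with 5% fetal bovine serum | doses = one compound concentration, pin transfer | timing = 48 h cytokine plus compound treatment, 10 min reagent incubation | also added = IL-1β, TNF-α and IFN-γ cytokine mix | signal = CellTiter-Glo luminescence measuring cellular ATP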
* marks the source's active call; other numbers are inactive results; ? = inconclusive; / = no result shown. The full list was thinned out, with hits kept by preference.

SMILES | A1 apoptosis 2 | T cruzi HTS | INS-1E ATP HTS
C[C@@H]1CN([C@H](C)CO)C(=O)c2cccc(NC(=O)c3ccncc3)c2O[C@H]1CN(C)CC1CCCCC1 | 0 | 84* | -3
C[C@@H]1CN([C@@H](C)CO)C(=O)c2cccc(NC(=O)c3nc4ccccc4s3)c2O[C@@H]1CN(C)Cc1ccc(C(=O)O)cc1 | / | -2 | 7
Cc1ccc(S(=O)(=O)N(C)C[C@H]2OCCCC[C@H](C)Oc3ccc(NS(=O)(=O)c4cn(C)cn4)cc3C(=O)N([C@H](C)CO)C[C@@H]2C)cc1 | 0 | / | /
C[C@@H]1CN([C@H](C)CO)C(=O)Cc2cc(N(C)C)ccc2O[C@@H]1CN(C)S(=O)(=O)c1ccccc1 | 0 | 3 | -1
COc1ccc(NC(=O)Nc2cccc3c2O[C@@H](CN(C)Cc2ccc(Cl)c(Cl)c2)[C@@H](C)CN([C@H](C)CO)C3=O)cc1 | / | 59* | -15
C[C@@H]1CN([C@H](C)CO)C(=O)Cc2cc(NS(=O)(=O)c3ccccc3)ccc2O[C@H]1CN(C)Cc1ccc(Oc2ccccc2)cc1 | / | 40 | -19
C[C@@H]1CN([C@H](C)CO)C(=O)Cc2cc(NC(=O)Nc3ccc(C(F)(F)F)cc3)ccc2O[C@@H]1CN(C)S(=O)(=O)c1ccc(Cl)cc1 | 0 | 58* | 6
C[C@H](CO)N1C[C@H](C)[C@@H](CN(C)Cc2ccc(C(F)(F)F)cc2)OCc2cnnn2CCCC1=O | 0 | 61* | /
Cc1ccc(S(=O)(=O)Nc2cccc3c2O[C@@H](CN(C)S(=O)(=O)c2cccs2)[C@H](C)CN([C@@H](C)CO)C3=O)cc1 | / | 5 | 3
C[C@H]1CN([C@@H](C)CO)C(=O)c2cc(NS(=O)(=O)c3ccc(F)cc3)ccc2O[C@@H]1CN(C)S(=O)(=O)c1ccc(Cl)cc1 | 0 | 5 | 0
COc1cccc(OC)c1/C=N/NC(=O)CCCCCC(=O)NO | -1 | / | /
C[C@H](CO)N1C[C@H](C)[C@H](CN(C)C(=O)Nc2ccc(F)cc2)OCCCC[C@H](C)Oc2ccc(NC(=O)Nc3ccc(F)cc3)cc2C1=O | 0 | / | /
C[C@@H]1CN([C@@H](C)CO)C(=O)Cc2cc(NC(=O)Cc3ccccc3)ccc2O[C@H]1CN(C)S(=O)(=O)c1ccccc1 | -1 | / | /
C=CCOc1ccccc1/C=N/NC(=O)c1ccccc1O | -2 | -5 | 12
C[C@@H]1CN([C@H](C)CO)C(=O)c2cc(NC(=O)Cn3cnnn3)ccc2O[C@H]1CN(C)C(=O)Nc1ccccc1 | 0 | -3 | 7
CN1CCN(C(=O)C2=C[C@@H](c3ccc4c(c3)OCO4)C[C@@H](OCCCCO)O2)CC1 | 0 | / | /
C[C@@H]1CN([C@@H](C)CO)C(=O)Cc2cc(NS(=O)(=O)c3ccc(F)cc3)ccc2O[C@H]1CN(C)S(=O)(=O)c1ccccc1 | 2 | / | /
C[C@H](CO)N1C[C@H](C)[C@H](CN(C)Cc2ccc(Oc3ccccc3)cc2)Oc2c(NC(=O)c3nc4ccccc4s3)cccc2C1=O | 0 | 59* | -31
C[C@@H]1CN([C@H](C)CO)C(=O)Cc2cc(N(C)C)ccc2O[C@@H]1CN(C)Cc1ccc2c(c1)OCO2 | / | -23 | -7
C[C@H]1CN([C@@H](C)CO)C(=O)Cc2cc(NC(=O)Nc3ccccc3)ccc2O[C@H]1CN(C)Cc1ccc2c(c1)OCO2 | / | 2 | 3
C[C@H](CO)N1C[C@H](C)[C@H](CN(C)C(=O)Nc2ccc(C(F)(F)F)cc2)Oc2c(NC(=O)c3nc4ccccc4s3)cccc2C1=O | / | 63* | -41
Cc1ccccc1/C=N/NC(=O)c1ccccc1O | -6 | -13 | -28
C[C@@H]1CCCCO[C@@H](CN(C)Cc2ccc(Cl)c(Cl)c2)[C@@H](C)CN([C@H](C)CO)C(=O)c2cc(NC(=O)CCC(F)(F)F)ccc2O1 | / | 63* | -32
C[C@@H]1CN([C@H](C)CO)C(=O)c2cccc(NC(=O)c3cnccn3)c2O[C@H]1CN(C)Cc1ccc(C(F)(F)F)cc1 | 0 | -3 | -4
COc1ccc(CN(C)C[C@@H]2Oc3ccc(NC(=O)Cn4cnnn4)cc3CC(=O)N([C@H](C)CO)C[C@@H]2C)cc1 | 0 | / | /
SMILES | A1 apoptosis 2 | T cruzi HTS | INS-1E ATP HTS
C[C@H](CO)N1C[C@H](C)[C@@H](CN(C)S(=O)(=O)c2cccs2)Oc2c(NC(=O)c3nc4ccccc4s3)cccc2C1=O | 0 | 57* | -6
C[C@H]1CN([C@@H](C)CO)C(=O)c2cc(NS(=O)(=O)c3ccccc3)ccc2O[C@H]1CN(C)Cc1ccc(C(F)(F)F)cc1 | / | 62* | /
Cc1ccc(S(=O)(=O)NC2CCN(Cc3cccc(OCCO)c3)CC2)cc1 | -1 | / | /
C[C@H]1CCCCO[C@H](CN(C)C(=O)Nc2ccc(C(F)(F)F)cc2)[C@@H](C)CN([C@@H](C)CO)C(=O)c2cc(NC(=O)Cc3ccccc3)ccc2O1 | 1 | / | /
C[C@H](CO)N1C[C@H](C)[C@@H](CN(C)Cc2ccc3c(c2)OCO3)Oc2c(NC(=O)Nc3ccc(F)cc3)cccc2C1=O | 0 | 60* | -8
C[C@H]1CN([C@@H](C)CO)C(=O)c2cc(N(C)C)ccc2O[C@@H]1CN(C)Cc1ccc(C(=O)Nc2ccccc2N)cc1 | / | 34 | 29
COc1ccc(CN(C)C[C@H]2OCCCC[C@@H](C)Oc3ccc(NC(=O)Nc4ccc(C(F)(F)F)cc4)cc3C(=O)N([C@H](C)CO)C[C@@H]2C)cc1 | / | 67* | -33
C[C@@H]1CN([C@H](C)CO)C(=O)c2cc(NS(=O)(=O)c3cccs3)ccc2O[C@H]1CN(C)S(=O)(=O)c1ccc(F)cc1 | / | -7 | /
C[C@@H]1CN([C@H](C)CO)C(=O)Cc2cc(NC(=O)Cc3cn(C)c4ccccc34)ccc2O[C@@H]1CN(C)C(=O)Nc1ccccc1 | 1 | 15 | -6
C[C@@H]1CCCCO[C@@H](CN(C)CC2CCCCC2)[C@H](C)CN([C@@H](C)CO)C(=O)c2cc(NC(=O)Nc3cccc4ccccc34)ccc2O1 | 0 | / | /
C[C@@H]1CN([C@H](C)CO)C(=O)c2cccc(NC(=O)c3ccc(-c4nccs4)cc3)c2O[C@H]1CN(C)Cc1ccc(Cl)c(Cl)c1 | 2 | 47 | -22
Cc1cc(C(=O)Nc2cccc3c2O[C@@H](CN(C)S(=O)(=O)c2ccc(F)cc2)[C@H](C)CN([C@H](C)CO)C3=O)n(C)n1 | / | -13 | 6
C[C@H](CO)N1C[C@H](C)[C@@H](CN(C)S(=O)(=O)c2ccc(F)cc2)Oc2ccc(NS(=O)(=O)c3ccc(F)cc3)cc2C1=O | / | -3 | /
C[C@@H]1CN([C@@H](C)CO)C(=O)Cc2cc(NC(=O)Nc3cccc4ccccc34)ccc2O[C@@H]1CN(C)Cc1ccc(C(F)(F)F)cc1 | 0 | 91* | -23
C[C@@H]1CN([C@@H](C)CO)C(=O)c2cccc(N(C)C)c2O[C@H]1CN(C)S(=O)(=O)c1cn(C)cn1 | / | -6 | 6

Screens from PubChem.
